Source: ChEMBL document CHEMBL4364260, “Discovery of Ziresovir as a Potent, Selective, and Orally Bioavailable Respiratory Syncytial Virus Fusion Protein Inhibitor” (J Med Chem, 2019)

Experiment: AUC (0 to 24 hrs) in Wistar-Han rat at 10 mg/kg, po administered as single dose via gavage and measured up to 24 hrs by LC/MS/MS analysis
Type: ADME, organism-based
Set-up: dose 10 mg/kg, time < 24 hr, route oral
Details: in vivo
Method in brief: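 Single-dose PK in male Wistar-Han rats at 2 mg/kg iv or 10 mg/kg po, as a solution in 5% DMSO, 40% PEG400 and 55% 0.9% sodium chloride.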

Work on Cc1ccc2nc(N3CCS(=O)(=O)c4ccccc4C3)nc(NCC3(N)COC3)c2c1 [ZIRESOVIR] yielded an AUC(0-t) at 24 h of 906 ng·h/mL.
